Results published in ChEMBL document CHEMBL4007437, “High-Potency Phenylquinoxalinone Cystic Fibrosis Transmembrane Conductance Regulator (CFTR) Activators” (J Med Chem, 2017).
Activity calls are given as the source filed them. The calls are words filed in the database; no cut-off is given here.

Assays:
[1] = target: Cystic fibrosis transmembrane conductance regulator (Homo sapiens, UniProt P13569, H148Q); assay: Activation of human CFTR expressed in FRT cells co-expressing YFP H148Q mutant assessed as increase in forskolin-stimulated iodide influx measured after 10 mins by fluorescence assay; type: cell-based
Outline: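 FRT cells stably coexpressing human wild-type CFTR and YFP-H148Q, near-confluent; washed with PBS, then 10 min in PBS with test compound and 125 nM forskolin. YFP fluorescence recorded 2 s baseline and 12 s after iodide addition (final 140 mM). Iodide influx rates fitted to concentration–response curves for EC50.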

[2] = tested on: Mus musculus; assay: Suppression of constipation in po dosed loperamide-induced CD1 mouse acute constipation model assessed as normalization of pellet number administered 1 hr prior to loperamide addition measured after 3 hrs; type: functional
Outline: (§1)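 CD1 mice, 8–10 weeks; compound or vehicle (saline, 5% DMSO, 10% Kolliphor HS 15) given orally at 0, 0.1, 0.3, 1, 3 or 10 mg/kg 1 h before loperamide 0.3 mg/kg ip. Stool collected 3 h in metabolic cages; weight, pellet count and water content (wet/dry weights). Mean ± SEM, 4 mice per group.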

[3] = tested on: Mus musculus; assay: Suppression of constipation in po dosed loperamide-induced CD1 mouse acute constipation model assessed as normalization of stool water content administered 1 hr prior to loperamide addition measured after 3 hrs; type: functional; outline: as §1
[4] = species on record: Homo sapiens; assay: Activation of calcium-activated chloride channel in human HT29 cells co-expressing YFP at 10 uM after 10 mins presence of iodide by fluorescence assay; type: cell-based
[5] = Effect on cAMP levels in Fischer rat thyroid cells at 10 uM incubated for 10 mins by immunoassay; type: ADME, cell-based; settings: thyroid cell
Outline: (§2)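 FRT cells incubated 10 min with 10 μM compound, without or with 90 nM forskolin, then cellular cAMP measured. Positive controls: forskolin 100 nM and 20 μM, forskolin + IBMX (20 μM + 100 μM). Mean ± SEM, n = 4.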

[6] = Effect on forskolin-stimulated cAMP levels in Fischer rat thyroid cells at 10 uM incubated for 10 mins by immunoassay; type: ADME, cell-based; settings: thyroid cell; outline: as §2
[7] = Elevation of cytoplasmic calcium levels in Fischer rat thyroid cells at 10 uM after 5 mins by Fluo-4 based fluorescence assay; settings: thyroid cell
[8] = target: T1, Anoctamin-1 (Homo sapiens) (UniProt Q5XXA6); assay: Activation of human TMEM16A expressed in FRT cells co-expressing YFP assessed as increase in iodide influx at 10 uM measured after 10 mins by fluorescence assay; type: cell-based
T1 sequence (whole entry): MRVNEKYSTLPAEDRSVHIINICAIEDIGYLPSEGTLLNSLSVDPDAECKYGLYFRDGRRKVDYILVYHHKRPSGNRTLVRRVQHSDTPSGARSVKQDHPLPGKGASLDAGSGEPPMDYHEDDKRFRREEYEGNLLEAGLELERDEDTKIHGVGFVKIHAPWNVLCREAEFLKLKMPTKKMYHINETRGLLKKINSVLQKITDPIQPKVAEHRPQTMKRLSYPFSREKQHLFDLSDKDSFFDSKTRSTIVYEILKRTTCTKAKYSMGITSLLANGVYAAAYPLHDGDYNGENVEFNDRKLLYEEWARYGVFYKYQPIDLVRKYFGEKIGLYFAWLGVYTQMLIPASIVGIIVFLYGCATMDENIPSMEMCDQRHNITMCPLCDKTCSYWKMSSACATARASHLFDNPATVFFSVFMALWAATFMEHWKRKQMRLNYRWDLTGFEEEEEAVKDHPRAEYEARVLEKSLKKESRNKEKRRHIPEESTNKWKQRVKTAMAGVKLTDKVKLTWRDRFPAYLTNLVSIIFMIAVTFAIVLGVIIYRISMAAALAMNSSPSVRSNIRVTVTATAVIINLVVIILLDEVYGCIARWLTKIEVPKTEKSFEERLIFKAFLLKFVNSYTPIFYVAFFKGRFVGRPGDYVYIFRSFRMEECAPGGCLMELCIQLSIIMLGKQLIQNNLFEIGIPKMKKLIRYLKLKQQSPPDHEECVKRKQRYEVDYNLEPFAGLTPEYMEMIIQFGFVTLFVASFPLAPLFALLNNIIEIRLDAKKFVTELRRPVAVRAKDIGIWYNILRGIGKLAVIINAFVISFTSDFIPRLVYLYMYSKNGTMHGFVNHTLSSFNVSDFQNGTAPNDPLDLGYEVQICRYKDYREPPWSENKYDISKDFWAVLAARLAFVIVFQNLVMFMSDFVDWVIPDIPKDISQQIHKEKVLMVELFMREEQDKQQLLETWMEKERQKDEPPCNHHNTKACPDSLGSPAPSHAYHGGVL
Outline: (§3)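 FRT cells coexpressing YFP and TMEM16A; continuous single-well YFP fluorescence for 2 s before and 12 s after addition of iodide solution (final 140 mM iodide). Activation read with iodide alone, inhibition with iodide plus ATP; compound at 10 μM. Iodide influx rate calculated from fluorescence quenching.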

[9] = target: Cystic fibrosis transmembrane conductance regulator (Homo sapiens, UniProt P13569); assay: Activation of human CFTR expressed in forskolin-stimulated basolateral membrane permeabilized FRT cells assessed as increase in short-circuit current amplitude after 30 mins by voltage clamp method; type: cell-based
Outline: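 Short-circuit current in FRT cells expressing human wild-type CFTR grown on porous filters, with a transepithelial chloride gradient and permeabilized basolateral membrane. Low-concentration forskolin added first, then cumulative activator concentrations, finally 10 μM CFTRinh-172. EC50 from concentration–response, mean ± SEM, n = 3.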

[10] = species on record: Homo sapiens; assay: Inhibition of calcium-activated chloride channel in human HT29 cells co-expressing YFP assessed as reduction in ATP-stimulated calcium levels at 10 uM preincubated for 10 mins followed by ATP addition in presence of iodide by fluorescence assay; type: cell-based
[11] = target: T1, Anoctamin-1 (Homo sapiens); assay: Inhibition of human TMEM16A expressed in FRT cells co-expressing YFP assessed as decrease in iodide influx at 10 uM measured after 10 mins in presence of ATP by fluorescence assay; type: cell-based; outline: as §3

Chain of Cystic fibrosis transmembrane conductance regulator (Homo sapiens, UniProt P13569, H148Q) (P13569 whole entry, looked up, stated change not applied): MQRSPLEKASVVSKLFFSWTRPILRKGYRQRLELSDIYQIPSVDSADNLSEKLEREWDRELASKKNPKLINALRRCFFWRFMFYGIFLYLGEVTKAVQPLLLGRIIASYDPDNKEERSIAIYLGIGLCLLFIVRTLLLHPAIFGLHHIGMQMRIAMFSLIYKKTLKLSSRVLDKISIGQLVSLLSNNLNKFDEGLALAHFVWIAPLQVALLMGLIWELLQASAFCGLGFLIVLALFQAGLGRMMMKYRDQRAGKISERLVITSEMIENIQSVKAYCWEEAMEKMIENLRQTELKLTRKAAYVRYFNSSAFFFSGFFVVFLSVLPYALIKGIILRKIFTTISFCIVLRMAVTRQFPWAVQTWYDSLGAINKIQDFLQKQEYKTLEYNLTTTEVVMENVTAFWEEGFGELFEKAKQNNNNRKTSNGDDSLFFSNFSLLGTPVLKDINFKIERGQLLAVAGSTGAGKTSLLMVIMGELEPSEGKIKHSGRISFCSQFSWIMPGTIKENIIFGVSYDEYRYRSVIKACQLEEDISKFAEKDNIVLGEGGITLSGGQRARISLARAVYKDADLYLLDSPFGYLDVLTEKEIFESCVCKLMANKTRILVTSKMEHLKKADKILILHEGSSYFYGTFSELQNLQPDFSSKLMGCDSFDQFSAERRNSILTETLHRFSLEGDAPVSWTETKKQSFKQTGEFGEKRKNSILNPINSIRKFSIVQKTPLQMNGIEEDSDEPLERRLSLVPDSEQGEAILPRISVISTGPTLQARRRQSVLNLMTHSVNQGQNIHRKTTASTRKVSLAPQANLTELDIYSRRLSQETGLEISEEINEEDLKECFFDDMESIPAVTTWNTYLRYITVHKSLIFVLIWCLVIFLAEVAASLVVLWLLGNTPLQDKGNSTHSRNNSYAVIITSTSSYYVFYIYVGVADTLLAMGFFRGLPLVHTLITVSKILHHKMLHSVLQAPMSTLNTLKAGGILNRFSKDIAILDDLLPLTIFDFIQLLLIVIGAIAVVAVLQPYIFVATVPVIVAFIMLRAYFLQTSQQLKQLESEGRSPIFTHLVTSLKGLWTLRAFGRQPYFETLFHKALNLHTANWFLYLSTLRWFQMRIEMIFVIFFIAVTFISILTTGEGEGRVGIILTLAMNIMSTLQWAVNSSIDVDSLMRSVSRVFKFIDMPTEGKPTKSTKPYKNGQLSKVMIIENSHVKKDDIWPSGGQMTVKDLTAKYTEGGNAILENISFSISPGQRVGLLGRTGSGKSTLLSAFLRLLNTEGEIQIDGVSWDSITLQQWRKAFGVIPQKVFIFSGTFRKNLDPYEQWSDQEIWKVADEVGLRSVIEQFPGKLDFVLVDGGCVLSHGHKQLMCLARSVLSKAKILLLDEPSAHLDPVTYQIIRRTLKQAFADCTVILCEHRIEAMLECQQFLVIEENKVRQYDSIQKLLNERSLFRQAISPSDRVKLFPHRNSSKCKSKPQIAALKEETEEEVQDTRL

Structure (SMILES) | EC50 ([1]; read-out: EC50) [µM] | other results
O=c1c(-c2cccc([N+](=O)[O-])c2)nc2cc(F)c(F)cc2n1Cc1ccccc1 | > 10 | –
O=C(O)c1ccc([N+](=O)[O-])c(-c2nc3ccccc3n(Cc3ccccc3)c2=O)c1 | > 10 | –
CC(=O)Nc1ccc([N+](=O)[O-])cc1-c1nc2cccc3c2n(c1=O)CCO3 | 0.82 | –
O=c1c(-c2cccc([N+](=O)[O-])c2)nc2ccccc2n1Cc1ccccc1 | – | ED50 [2]: < 1 mg/kg; ED50 [3]: < 1 mg/kg; Activity [4]: inactive; Activity [5]: Non-Toxic; Activity [6]: Non-Toxic; Activity [7]: Non-Toxic; Activity [8]: inactive; Activity [9]: Dose-dependent effect; inhibition [10]: inactive; inhibition [11]: inactive
O=c1c(-c2cccc([N+](=O)[O-])c2)nc2ccccc2n1Cc1cccc2ccccc12 | – | EC50 [1]: Not Active
O=c1c(-c2cccc([N+](=O)[O-])c2)nc2ccccc2n1Cc1cccs1 | 0.01 | Activity [9]: Dose-dependent effect; EC50 [9]: 0.07 µM
Cc1cc2nc(-c3cccc([N+](=O)[O-])c3)c(=O)n(Cc3ccccc3)c2cc1C | > 10 | –
Cn1c(=O)c(-c2cccc([N+](=O)[O-])c2)nc2ccccc21 | > 10 | –
O=[N+]([O-])c1ccc2nc3n(Cc4ccccc4)c4ccc(C(F)(F)F)cc4nc-3c2c1 | > 10 | –
Nc1ccc([N+](=O)[O-])cc1-c1nc2cccc3c2n(c1=O)C(c1ccccc1)CO3 (centres undefined) | > 10 | –
O=c1c(-c2cccc([N+](=O)[O-])c2)nc2cc(Cl)c(Cl)cc2n1Cc1ccccc1 | > 10 | –
COC(=O)c1ccc([N+](=O)[O-])c(-c2nc3ccccc3n(Cc3ccccc3)c2=O)c1 | 9.9 | –
Nc1ccc(C(=O)O)cc1-c1nc2ccccc2n(Cc2ccccc2)c1=O | > 10 | –
Fc1ccc2nc3n(Cc4ccccc4)c4ccc(C(F)(F)F)cc4nc-3c2c1 | > 10 | –
O=c1c(-c2cccc([N+](=O)[O-])c2)nc2ccc(Br)cc2n1Cc1ccccc1 | – | EC50 [1]: Not Active
N#Cc1cccc(-c2nc3ccccc3n(Cc3ccccc3)c2=O)c1 | 1 | –
Cc1cccc2nc(-c3cccc([N+](=O)[O-])c3)c(=O)n(Cc3ccccc3)c12 | > 10 | –
O=c1[nH]c2ccccc2nc1-c1cccc([N+](=O)[O-])c1 | > 10 | –
